Assay results from ChEMBL document CHEMBL5724801, “EUbOPEN Chemogenomics Library - Multiplex” (2024).
Several values for one entry are separate records, joined by “and”; a condition that tells them apart may be missing. Equal entries are not always repeated.

Test system: U2OS
Assay: Multiplex assay against U2OS
Format: toxicity, cell-based
Settings: human
Summary of the method: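 Four dyes were applied at seeding to live cells: Hoechst33342, BioTracker Green Microtubule Cytoskeleton Dye, MitoTracker Red and Annexin V Alexa Fluor 680. Imaging after compound addition used a CQ1 microscope at 37°C and 5% CO2. CellPathfinder machine-learning gating then sorted cells into Hoechst high-intensity objects or normal cells, normal cells into healthy, pyknosed or fragmented nuclei, and pyknosed cells into mitotic or apoptotic, with tubulin, mitochondrial-mass and membrane-permeability phenotypes given as per cents of healthy-nucleus cells.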

[1] = 12 h, 1 µM, compound concentration 1 uM
[2] = 12 h, 10 µM, compound concentration 10 uM
[3] = 24 h, 1 µM, compound concentration 1 uM
[4] = 24 h, 10 µM, compound concentration 10 uM
[5] = 48 h, 1 µM, compound concentration 1 uM
[6] = 48 h, 10 µM, compound concentration 10 uM

## CC(C)COc1ccc(CNC(=O)N(Cc2ccc(F)cc2)C2CCN(C)CC2)cc1 [PIMAVANSERIN]
[1]
  Population Apoptotic (%): 84% and 100%
  Population Fragmented Nuclei (%): 23% and 11%
  Population Healthy Nuclei (%): 67% and 80%
  Population Hoechst High Intensity Objects (%): 2% and 0%
  Population Membrane Permeable-Phenotype (%): 6%
  Population Mitochondria Different-Phenotype (%): 3% and 4%
  Population Mitotic Cells (%): 16% and 0%
  Population Normal (%): 97% and 99%
  Population Pyknosed Nuclei (%): 9% and 7%
  Population Tubulin-Different-Phenotype (%): 5% and 6%
  Total Cell Count: 265 and 136
[2]
  Population Apoptotic (%): 67% and 71%
  Population Fragmented Nuclei (%): 23% and 18%
  Population Healthy Nuclei (%): 48% and 54%
  Population Hoechst High Intensity Objects (%): 5% and 4%
  Population Membrane Permeable-Phenotype (%): 48% and 26%
  Population Mitochondria Different-Phenotype (%): 73% and 70%
  Population Mitotic Cells (%): 32% and 28%
  Population Normal (%): 94% and 95%
  Population Pyknosed Nuclei (%): 27% and 26%
  Population Tubulin-Different-Phenotype (%): 77% and 52%
  Total Cell Count: 202 and 124
[3]
  Population Apoptotic (%): 92% and 78%
  Population Fragmented Nuclei (%): 22% and 11%
  Population Healthy Nuclei (%): 67% and 80%
  Population Hoechst High Intensity Objects (%): 2% and 1%
  Population Membrane Permeable-Phenotype (%): 10% and 11%
  Population Mitochondria Different-Phenotype (%): 4% and 8%
  Population Mitotic Cells (%): 7% and 21%
  Population Normal (%): 97% and 98%
  Population Pyknosed Nuclei (%): 9% and 8%
  Population Tubulin-Different-Phenotype (%): 6%
  Total Cell Count: 294 and 163
[4]
  Population Apoptotic (%): 88% and 79%
  Population Fragmented Nuclei (%): 28% and 16%
  Population Healthy Nuclei (%): 40% and 50%
  Population Hoechst High Intensity Objects (%): 10% and 3%
  Population Membrane Permeable-Phenotype (%): 32% and 30%
  Population Mitochondria Different-Phenotype (%): 67% and 75%
  Population Mitotic Cells (%): 11% and 20%
  Population Normal (%): 89% and 96%
  Population Pyknosed Nuclei (%): 31% and 33%
  Population Tubulin-Different-Phenotype (%): 49%
  Total Cell Count: 214 and 135
[5]
  Population Apoptotic (%): 87% and 92%
  Population Fragmented Nuclei (%): 19% and 12%
  Population Healthy Nuclei (%): 68% and 76%
  Population Hoechst High Intensity Objects (%): 2% and 1%
  Population Membrane Permeable-Phenotype (%): 6% and 5%
  Population Mitochondria Different-Phenotype (%): 5%
  Population Mitotic Cells (%): 12% and 7%
  Population Normal (%): 97% and 98%
  Population Pyknosed Nuclei (%): 12% and 11%
  Population Tubulin-Different-Phenotype (%): 4% and 2%
  Total Cell Count: 393 and 234
[6]
  Population Apoptotic (%): 98% and 95%
  Population Fragmented Nuclei (%): 38%
  Population Healthy Nuclei (%): 19% and 15%
  Population Hoechst High Intensity Objects (%): 13% and 8%
  Population Membrane Permeable-Phenotype (%): 40% and 66%
  Population Mitochondria Different-Phenotype (%): 56% and 80%
  Population Mitotic Cells (%): 1% and 4%
  Population Normal (%): 86% and 91%
  Population Pyknosed Nuclei (%): 42% and 45%
  Population Tubulin-Different-Phenotype (%): 54% and 71%
  Total Cell Count: 222 and 146

## COc1ccc(-n2c(C)c([N+](=O)[O-])c3ccc(O)cc32)cc1
[1]
  Population Apoptotic (%): 45.24% and 38.46%
  Population Fragmented Nuclei (%): 0.72% and 4.55%
  Population Healthy Nuclei (%): 89.23% and 88.07%
  Population Hoechst High Intensity Objects (%): 0%
  Population Membrane Permeable-Phenotype (%): 2.14% and 5.16%
  Population Mitochondria Different-Phenotype (%): 0.27% and 4.52%
  Population Mitotic Cells (%): 54.76% and 61.54%
  Population Normal (%): 100%
  Population Pyknosed Nuclei (%): 10.05% and 7.39%
  Population Tubulin-Different-Phenotype (%): 0.8% and 1.29%
  Total Cell Count: 418 and 176
[2]
  Population Apoptotic (%): 24.32% and 50%
  Population Fragmented Nuclei (%): 1.07% and 1.43%
  Population Healthy Nuclei (%): 90.99% and 84.29%
  Population Hoechst High Intensity Objects (%): 0%
  Population Membrane Permeable-Phenotype (%): 1.42% and 6.78%
  Population Mitochondria Different-Phenotype (%): 0.47% and 5.08%
  Population Mitotic Cells (%): 75.68% and 50%
  Population Normal (%): 100%
  Population Pyknosed Nuclei (%): 7.94% and 14.29%
  Population Tubulin-Different-Phenotype (%): 4.01% and 0%
[3]
  Population Apoptotic (%): 52.94% and 48%
  Population Fragmented Nuclei (%): 1.65% and 2.64%
  Population Healthy Nuclei (%): 89.03% and 86.34%
  Population Hoechst High Intensity Objects (%): 0%
  Population Membrane Permeable-Phenotype (%): 0.62% and 4.08%
  Population Mitochondria Different-Phenotype (%): 0.21% and 4.08%
  Population Mitotic Cells (%): 47.06% and 52%
  Population Normal (%): 100%
  Population Pyknosed Nuclei (%): 9.32% and 11.01%
  Population Tubulin-Different-Phenotype (%): 1.03% and 1.53%
  Total Cell Count: 547 and 227
[4]
  Population Apoptotic (%): 38.64% and 52.38%
  Population Fragmented Nuclei (%): 2.67% and 2.78%
  Population Healthy Nuclei (%): 90% and 85.56%
  Population Hoechst High Intensity Objects (%): 0%
  Population Membrane Permeable-Phenotype (%): 1.67% and 3.9%
  Population Mitochondria Different-Phenotype (%): 0.37% and 3.25%
  Population Mitotic Cells (%): 61.36% and 47.62%
  Population Normal (%): 100%
  Population Pyknosed Nuclei (%): 7.33% and 11.67%
  Population Tubulin-Different-Phenotype (%): 1.67% and 0%
[5]
  Population Apoptotic (%): 36.36% and 48.48%
  Population Fragmented Nuclei (%): 2.25% and 2.47%
  Population Healthy Nuclei (%): 88.75% and 88.46%
  Population Hoechst High Intensity Objects (%): 0%
  Population Membrane Permeable-Phenotype (%): 0.69% and 2.48%
  Population Mitochondria Different-Phenotype (%): 0% and 3.42%
  Population Mitotic Cells (%): 63.64% and 51.52%
  Population Normal (%): 100%
  Population Pyknosed Nuclei (%): 9% and 9.07%
  Population Tubulin-Different-Phenotype (%): 0.58% and 1.24%
  Total Cell Count: 978 and 364
[6]
  Population Apoptotic (%): 56.82% and 55.26%
  Population Fragmented Nuclei (%): 3.3% and 3.1%
  Population Healthy Nuclei (%): 87.91% and 83.79%
  Population Hoechst High Intensity Objects (%): 0%
  Population Membrane Permeable-Phenotype (%): 0.91% and 4.12%
  Population Mitochondria Different-Phenotype (%): 0.11% and 3.7%
  Population Mitotic Cells (%): 43.18% and 44.74%
  Population Normal (%): 100%
  Population Pyknosed Nuclei (%): 8.79% and 13.1%
  Population Tubulin-Different-Phenotype (%): 1.7% and 2.88%

## O=c1ccc2ccc(OCCCCN3CCN(c4cccc5sccc45)CC3)cc2[nH]1 [BREXPIPRAZOLE]
[1]
  Population Apoptotic (%): 73% and 55%
  Population Fragmented Nuclei (%): 23% and 16%
  Population Healthy Nuclei (%): 62% and 69%
  Population Hoechst High Intensity Objects (%): 6% and 2%
  Population Membrane Permeable-Phenotype (%): 40% and 32%
  Population Mitochondria Different-Phenotype (%): 19% and 24%
  Population Mitotic Cells (%): 26% and 44%
  Population Normal (%): 93% and 97%
  Population Pyknosed Nuclei (%): 13% and 14%
  Population Tubulin-Different-Phenotype (%): 36% and 30%
  Total Cell Count: 178 and 126
[2]
  Population Apoptotic (%): 86% and 82%
  Population Fragmented Nuclei (%): 31% and 21%
  Population Healthy Nuclei (%): 27% and 43%
  Population Hoechst High Intensity Objects (%): 6% and 9%
  Population Membrane Permeable-Phenotype (%): 57% and 53%
  Population Mitochondria Different-Phenotype (%): 82% and 90%
  Population Mitotic Cells (%): 13% and 17%
  Population Normal (%): 93% and 90%
  Population Pyknosed Nuclei (%): 41% and 35%
  Population Tubulin-Different-Phenotype (%): 83% and 95%
  Total Cell Count: 220 and 109
[3]
  Population Apoptotic (%): 68% and 66%
  Population Fragmented Nuclei (%): 26% and 12%
  Population Healthy Nuclei (%): 55% and 67%
  Population Hoechst High Intensity Objects (%): 3%
  Population Membrane Permeable-Phenotype (%): 19% and 22%
  Population Mitochondria Different-Phenotype (%): 22% and 28%
  Population Mitotic Cells (%): 31% and 33%
  Population Normal (%): 96%
  Population Pyknosed Nuclei (%): 18% and 19%
  Population Tubulin-Different-Phenotype (%): 18% and 16%
  Total Cell Count: 181 and 128
[4]
  Population Apoptotic (%): 93% and 91%
  Population Fragmented Nuclei (%): 30% and 19%
  Population Healthy Nuclei (%): 25% and 26%
  Population Hoechst High Intensity Objects (%): 13% and 22%
  Population Membrane Permeable-Phenotype (%): 47% and 56%
  Population Mitochondria Different-Phenotype (%): 67% and 86%
  Population Mitotic Cells (%): 6% and 8%
  Population Normal (%): 86% and 77%
  Population Pyknosed Nuclei (%): 44% and 54%
  Population Tubulin-Different-Phenotype (%): 76% and 91%
  Total Cell Count: 213 and 112
[5]
  Population Apoptotic (%): 64% and 73%
  Population Fragmented Nuclei (%): 21% and 22%
  Population Healthy Nuclei (%): 61% and 56%
  Population Hoechst High Intensity Objects (%): 4% and 2%
  Population Mitochondria Different-Phenotype (%): 12% and 31%
  Population Mitotic Cells (%): 35% and 26%
  Population Normal (%): 95% and 97%
  Population Pyknosed Nuclei (%): 16% and 21%
  Population Tubulin-Different-Phenotype (%): 8% and 18%
  Total Cell Count: 240 and 161
[6]
  Population Apoptotic (%): 96% and 100%
  Population Fragmented Nuclei (%): 45% and 29%
  Population Healthy Nuclei (%): 12% and 14%
  Population Hoechst High Intensity Objects (%): 26% and 32%
  Population Membrane Permeable-Phenotype (%): 45% and 70%
  Population Mitochondria Different-Phenotype (%): 30% and 90%
  Population Mitotic Cells (%): 3% and 0%
  Population Normal (%): 73% and 67%
  Population Pyknosed Nuclei (%): 41% and 56%
  Population Tubulin-Different-Phenotype (%): 40% and 90%
  Total Cell Count: 215 and 105
